Read-outs that look alike come from different tables or passages of the source. Marks after values point to notes of the source that are not given here.
How the values were obtained:
[1] = cited from earlier work
[2] = type: in vivo, human; settings: for AR (accumulation ratio): AUC0–24h Day 16 / AUC0–24h Day 1, mean (SD)
Method in brief: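 Patients received 25–400 mg QD or placebo on Day 1 and Days 3–16, fasted overnight, with a standardized breakfast within 10 min. Venous blood was drawn at 0, 0.5, 1, 1.5, 2, 3, 4, 6, 8 and 12 h on Days 1 and 16, and before breakfast on Days 2, 17 and 18. Drug was measured by HPLC-MS/MS, range 1–2000 ng/mL. AR = AUC0–24h Day 16/Day 1; linearity factor = AUC0–24h Day 16/AUC0–∞ Day 1.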

[3] = 24-h urinary excretion rate of unchanged canagliflozin; type: in vivo, human; settings: for Urinary excretion rate: mean (SD)
Method in brief: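 Urine was collected 0–24 h on Days 1 and 16 during once-daily dosing at 25, 100, 200 or 400 mg, given on Day 1 and Days 3–16 between 8:00 and 9:00 a.m. A standardized breakfast followed within 10 min. Unchanged drug was measured by solid-phase extraction and HPLC-MS/MS with a 13C6-labelled internal standard. The validated range was 1–2000 ng/mL.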

[4] = system: Japanese patients with T2DM; assay: Urinary glucose excretion; type: in vivo, human; settings: for mean change from baseline in UGE0–24h: Day 1
Method in brief: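 Urine was collected in timed intervals (0–2 through 13–24 h) on Days 0, 1 and 16, and as 0–24 h pools on Days 2–6, 15, 17 and 18. Dosing was 25–400 mg or placebo QD on Day 1 and Days 3–16. Change from the Day 0 single-blind placebo baseline was determined on each collection day.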

[5] = system: Japanese patients with T2DM; assay: Renal threshold for glucose excretion; type: in vivo, human; settings: Days 1 and 16, versus baseline Day 0
Method in brief: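 RTG was calculated post hoc for Days 0, 1 and 16 from measured plasma glucose, UGE and estimated glomerular filtration rate. Day 0 was a single-blind placebo baseline after an overnight fast; standardized meals were given at about 0, 4.5 and 10.5 h post-dose.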

[6] = system: Japanese patients with T2DM; assay: Adverse events; type: in vivo, human
[7] = system: Japanese patients with T2DM; assay: Urinary electrolyte excretion in 24 hours; type: in vivo, human
Method in brief: (§1)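 Volume-related safety was followed as changes from baseline in blood and urinary laboratory parameters: urine volume, sodium excretion, urine and serum osmolality, and hematocrit. Vital signs covered blood pressure, pulse rate and body temperature. Patients received 25–400 mg QD or placebo on Day 1 and Days 3–16 with standardized meals. Urine was collected in timed intervals or 0–24 h pools.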

[8] = system: Japanese patients with T2DM; assay: Volume-related safety; type: in vivo, human
Method in brief: as §1

[9] = 25 mg QD repeated dose, Day 16, mean (SD), n = 12
[10] = 25 mg single dose, Day 1, mean (SD), n = 12
[11] = 100 mg QD repeated dose, Day 16, mean (SD), n = 12
[12] = 100 mg single dose, Day 1, mean (SD), n = 12
[13] = 200 mg QD repeated dose, Day 16, mean (SD), n = 14
[14] = 200 mg single dose, Day 1, mean (SD), n = 14
[15] = 400 mg QD repeated dose, Day 16, mean (SD), n = 13
[16] = 400 mg single dose, Day 1, mean (SD), n = 13
[17] = canagliflozin groups pooled, 2 cases in 2 of 51 patients

Which “persistence of diuretic effects” value [1] does the source give for `NS(=O)(=O)c1cc2c(cc1Cl)N=CNS2(=O)=O` [chlorothiazide] here?
The value was “about 1 week”.

For `Cc1ccc([C@@H]2O[C@H](CO)[C@@H](O)[C@H](O)[C@H]2O)cc1Cc1ccc(-c2ccc(F)cc2)s1` [Canagliflozin], which “AUC0–24h” value [2, 9] is on record?
The value was 1556 (387) ng·h/mL.

What about the C max [2, 9] of the same molecule?
Its C max is 263 (91) ng/mL.

What about the “t 1/2” value [2, 9] of the same molecule?
The value was 14.21 (7.46) h.

And the t max ([2]; 25 mg QD repeated dose, Day 16, median [min–max], n = 12)?
Its t max is 1.0 [1.0–3.0] h.

What about the “AUC0–24h” value [2, 10] of the same molecule?
The value was 1295 (240) ng·h/mL.

What about the C max [2, 10] of the same molecule?
Its C max is 248 (55) ng/mL.

What about the “t 1/2” value [2, 10] of the same molecule?
The value was 10.70 (1.76) h.

And the t max ([2]; 25 mg single dose, Day 1, median [min–max], n = 12)?
Its t max is 1.0 [1.0–2.0] h.

What about the “AR (accumulation ratio)” value ([2]; 25 mg, n = 12) of the same molecule?
The value was 1.19 (0.12).

And the “AUC0–24h” value [2, 11]?
The value was 6635 (1367) ng·h/mL.

And the C max [2, 11]?
The C max was 1136 (330) ng/mL.

What about the “t 1/2” value [2, 11] of the same molecule?
The value was 11.81 (3.22) h.

And the t max ([2]; 100 mg QD repeated dose, Day 16, median [min–max], n = 12)?
Its t max is 1.0 [1.0–1.5] h.

What about the “AUC0–24h” value [2, 12] of the same molecule?
Its value is 5468 (899) ng·h/mL.

What about the C max [2, 12] of the same molecule?
The C max was 1126 (228) ng/mL.

And the “t 1/2” value [2, 12]?
The value was 10.22 (1.89) h.

What about the t max ([2]; 100 mg single dose, Day 1, median [min–max], n = 12) of the same molecule?
The t max was 1.0 [1.0–1.5] h.

What about the “AR (accumulation ratio)” value ([2]; 100 mg, n = 12) of the same molecule?
The value was 1.21 (0.12).

And the “t 1/2” value ([2]; 200 mg QD repeated dose, Day 16, mean (SD), n = 13)?
The value was 16.16 (5.87)^c h.

And the “AUC0–24h” value [2, 13]?
Its value is 16,716 (5464) ng·h/mL.

And the C max [2, 13]?
Its C max is 2688 (805) ng/mL.

What about the t max ([2]; 200 mg QD repeated dose, Day 16, median [min–max], n = 14) of the same molecule?
The t max was 1.3 [1.0–1.5] h.

What about the “AUC0–24h” value [2, 14] of the same molecule?
The value was 11,991 (3042) ng·h/mL.

What about the C max [2, 14] of the same molecule?
The C max was 2304 (539) ng/mL.

What about the “t 1/2” value [2, 14] of the same molecule?
Its value is 13.26 (4.96) h.

And the t max ([2]; 200 mg single dose, Day 1, median [min–max], n = 14)?
The t max was 1.0 [1.0–1.5] h.

And the “AR (accumulation ratio)” value ([2]; 200 mg, n = 14)?
The value was 1.38 (0.17).

What about the “t 1/2” value ([2]; 400 mg QD repeated dose, Day 16, mean (SD), n = 12) of the same molecule?
Its value is 15.76 (5.56)^d h.

And the “AUC0–24h” value [2, 15]?
Its value is 30,766 (7916) ng·h/mL.

What about the C max [2, 15] of the same molecule?
The C max was 5236 (1123) ng/mL.

And the t max ([2]; 400 mg QD repeated dose, Day 16, median [min–max], n = 13)?
The t max was 1.0 [1.0–1.5] h.

What about the “AUC0–24h” value [2, 16] of the same molecule?
The value was 21,836 (4983) ng·h/mL.

And the C max [2, 16]?
Its C max is 5028 (1733) ng/mL.

What about the “t 1/2” value [2, 16] of the same molecule?
Its value is 12.15 (2.34) h.

And the t max ([2]; 400 mg single dose, Day 1, median [min–max], n = 13)?
Its t max is 1.0 [1.0–3.0] h.

And the “AR (accumulation ratio)” value ([2]; 400 mg, n = 13)?
The value was 1.42 (0.29).

And the “mean accumulation ratios (ARs)” value ([2]; AUC0–24h Day 16 / AUC0–24h Day 1, across doses 25–400 mg)?
The value was 1.19–1.42.

And the linearity factors ([2]; AUC0–24h Day 16 / AUC0–∞ Day 1, any dose (25, 100, 200, 400 mg))?
Its linearity factors is roughly 1.

What about the “elimination half-life (t 1/2)” value ([2]; Day 1, across doses 25–400 mg) of the same molecule?
The value was 10.22 to 13.26 h.

And the “elimination half-life (t 1/2)” value ([2]; Day 16, across doses 25–400 mg)?
Its value is 11.81 to 16.16 h.

What about the t max ([2]; Day 16, across doses 25–400 mg) of the same molecule?
The t max was 1.0 to 1.3 h.

And the “plasma concentration reaches steady state” value ([2]; repeated QD dosing from Day 3, all doses)?
The value was no more than 7 days.

And the Urinary excretion rate ([3]; 25 mg QD repeated dose, Day 16, 0–24 h, n = 12)?
Its Urinary excretion rate is 0.599 (0.183) %.

And the Urinary excretion rate ([3]; 25 mg single dose, Day 1, 0–24 h, n = 12)?
The Urinary excretion rate was 0.387 (0.070) %.

What about the Urinary excretion rate ([3]; 100 mg QD repeated dose, Day 16, 0–24 h, n = 12) of the same molecule?
The Urinary excretion rate was 0.641 (0.204) %.

And the Urinary excretion rate ([3]; 100 mg single dose, Day 1, 0–24 h, n = 12)?
The Urinary excretion rate was 0.384 (0.084) %.

What about the Urinary excretion rate ([3]; 200 mg QD repeated dose, Day 16, 0–24 h, n = 14) of the same molecule?
The Urinary excretion rate was 0.614 (0.195) %.

What about the Urinary excretion rate ([3]; 200 mg single dose, Day 1, 0–24 h, n = 14) of the same molecule?
Its Urinary excretion rate is 0.424 (0.107) %.

What about the Urinary excretion rate ([3]; 400 mg QD repeated dose, Day 16, 0–24 h, n = 13) of the same molecule?
The Urinary excretion rate was 0.495 (0.153) %.

What about the Urinary excretion rate ([3]; 400 mg single dose, Day 1, 0–24 h, n = 13) of the same molecule?
Its Urinary excretion rate is 0.385 (0.097) %.

And the “24-h urinary excretion rate of unchanged canagliflozin” value ([3]; Day 1, means at each dose)?
The value was “approximately 0.4%”.

And the “24-h urinary excretion rate of unchanged canagliflozin” value ([3]; Day 16, means at each dose)?
The value was 0.5–0.6%.

What about the “UGE after the last administration” value ([4]; 24–48 and 48–72 h after the last administration, ≥100 mg) of the same molecule?
The value was “increase in UGE was detected”.

And the “mean change from baseline in UGE0–24h” value ([4]; 25-mg group)?
Its value is “approximately 60 g/day”.

What about the “mean change from baseline in UGE0–24h” value ([4]; 100–400-mg groups) of the same molecule?
The value was 80 to 110 g/day.

What about the “RTG0–24h” value [5] of the same molecule?
The value was “decreased”.

And the “nasopharyngitis, patients with AE” value ([6]; canagliflozin groups pooled, 1 case in 1 of 51 patients)?
Its value is 2.0%.

What about the “dizziness, patients with AE” value [6, 17] of the same molecule?
The value was 3.9%.

What about the “toothache, patients with AE” value [6, 17] of the same molecule?
Its value is 3.9%.

What about the “urine ketone body present, patients with AE” value ([6]; canagliflozin groups pooled, 3 cases in 3 of 51 patients) of the same molecule?
The value was 5.9%.

What about the “anemia, patients with AE” value ([6]; canagliflozin groups pooled, 4 cases in 4 of 51 patients) of the same molecule?
Its value is 7.8%.

What about the “diarrhea, patients with AE” value ([6]; canagliflozin groups pooled, 6 cases in 5 of 51 patients) of the same molecule?
Its value is 9.8%.

What about the “occult blood positive, patients with AE” value ([6]; canagliflozin groups pooled, 14 cases in 12 of 51 patients) of the same molecule?
The value was 23.5%.

And the urinary ketones observed ([6]; canagliflozin-treated groups, all mild)?
The urinary ketones observed was 3 patients.

What about the urinary ketones observed ([6]; dose of 200 mg) of the same molecule?
The urinary ketones observed was 2 cases.

And the urinary ketones observed ([6]; dose of 400 mg)?
Its urinary ketones observed is 1 case.

And the tolerability ([6]; short-term study, patients with T2DM, 25–400 mg)?
The tolerability was “well tolerated”.

And the “AEs related to skin disorders” value ([6]; whole study)?
Its value is “not observed”.

And the urinary sodium excretion ([7]; Day 1, reversed within a week)?
The urinary sodium excretion was “transient nominal increase”.

And the “urinary excretion of electrolytes (potassium, chloride, calcium, magnesium, inorganic phosphorus)” value ([7]; canagliflozin-treated groups compared with the placebo group)?
The value was “No remarkable changes were observed”.

What about the 24-h urine volume ([8]; Day 1, canagliflozin groups) of the same molecule?
The 24-h urine volume was “slightly increased”.

What about the “change in urine osmolality over time from baseline” value ([8]; Day 1, canagliflozin-treated groups) of the same molecule?
Its value is “trend toward an increase”.

And the “pulse rate and incidence of orthostatic hypotension” value ([8]; data not shown)?
The value was “No increases were observed”.

And the hematocrit level ([8]; during the study period)?
Its hematocrit level is “remained unchanged”.

What about the serum osmolality ([8]; during the treatment period) of the same molecule?
Its serum osmolality is “maintained constant”.

What about the “mean systolic and diastolic blood pressures” value ([8]; groups that received ≥100 mg) of the same molecule?
The value was “tended to decrease”.
